This passage reports Activity and EC50 results from ChEMBL document CHEMBL4354876, “A Selective Modulator of Peroxisome Proliferator-Activated Receptor γ with an Unprecedented Binding Mode” (J Med Chem, 2020).

The structures appear in SMILES notation. Calls of active or inactive are those of the source. No cut-off for these calls is given here.

The target in data set [1] is T1, Peroxisome proliferator-activated receptor gamma (Homo sapiens) (UniProt P37231).
T1 sequence (whole entry): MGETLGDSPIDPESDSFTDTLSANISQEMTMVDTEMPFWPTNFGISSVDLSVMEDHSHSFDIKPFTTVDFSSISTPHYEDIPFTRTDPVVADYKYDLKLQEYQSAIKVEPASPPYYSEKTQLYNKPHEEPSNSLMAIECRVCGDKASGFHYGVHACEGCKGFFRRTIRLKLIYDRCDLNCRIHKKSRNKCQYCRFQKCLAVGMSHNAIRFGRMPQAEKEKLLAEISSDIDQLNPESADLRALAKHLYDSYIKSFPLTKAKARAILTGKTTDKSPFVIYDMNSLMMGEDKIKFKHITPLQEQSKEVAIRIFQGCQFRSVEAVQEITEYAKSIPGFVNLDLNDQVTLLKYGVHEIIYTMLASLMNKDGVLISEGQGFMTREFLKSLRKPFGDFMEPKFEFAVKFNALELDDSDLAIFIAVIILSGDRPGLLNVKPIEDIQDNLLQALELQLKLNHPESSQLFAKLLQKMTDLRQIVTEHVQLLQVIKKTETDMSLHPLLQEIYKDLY
The data set can be described thus: Selective modulation of PPARgamma in human HepG2 cells assessed as induction of adiponectin mRNA expression at 1 uM measured after 12 hrs by qPCR analysis. Format: cell-based. Summed up: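 HepG2 cells were incubated with test compound at 1 µM. mRNA of the PPARγ target genes adiponectin and ANGPTL4 was quantified. Mean±S.E.M., n≥3.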

The test system of another data set is NHDF. The data set can be described thus: Induction of adipogenesis in NHDF assessed as reduction in fibroblast differentiation into matured adipocytes at 2 uM administered on day 3 of differentiation 1 and day 5 of differentiation 2 followed by media refreshment at 2 days interval up to 13 days and measured on day 14 by Oil red O staining based light microscopic analysis. As to conditions: human. Format: cell-based. The essentials:
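Primary human fibroblasts (NHDF) were differentiated to mature adipocytes and treated with ligand or DMSO; the test compound was used at 0.2, 2 and 20 µM and the reference at 2 µM. Lipid accumulation was read by Oil Red O staining, with four replicates.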

Data set [2] in a line: Partial agonist activity at recombinant PPARgamma LBD/N-terminal GFP-fused RXRalpha mutant LBD (unknown origin) assessed as increase in biotinylated-SRC1 peptide recruitment measured after 2 hrs by HTRF assay. Details: species or system Homo sapiens. Summed up:
(§1)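 Cell-free HTRF assay of coactivator peptide recruitment (CBP or SRC-1) to the recombinant PPARγ:RXRα heterodimer.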
(In TR-FRET formats the signal depends on donor and acceptor labels being close together.)

Data set [3] can be described thus: Partial agonist activity at recombinant PPARgamma LBD/N-terminal GFP-fused RXRalpha mutant LBD (unknown origin) assessed as increase in biotinylated-CBP peptide recruitment measured after 2 hrs by HTRF assay. On the set-up: species or system Homo sapiens. Summed up: as §1

Turning to `CN(CCOc1ccc(CC2SC(=O)NC2=O)cc1)c1ccccn1` (centres undefined) [ROSIGLITAZONE], the outcome in data set [1] was Active. For the same compound, in the data set with NHDF, the Activity result is “Toxic”. For the same compound, the values for the EC50 in data set [2] and in data set [3] were 116 nM and 121 nM, respectively.
